Data taken from ChEMBL document CHEMBL4368930, “Synthesis and anti-HSV activity of tricyclic penciclovir and hydroxybutylguanine derivatives” (Bioorg Med Chem, 2019).

Assays:
[1] = tested on: Human alphaherpesvirus 1; experiment: Antiviral activity against herpes simplex virus 1 KOS infected in HEL cells assessed as reduction in virus-induced cytopathogenicity by microscopic analysis; format: functional, organism-based; settings: Human alphaherpesvirus 1, strain KOS
[2] = tested on: Human alphaherpesvirus 2; experiment: Antiviral activity against herpes simplex virus 2 G infected in HEL cells assessed as reduction in virus-induced cytopathogenicity by microscopic analysis; format: functional, organism-based; settings: Human alphaherpesvirus 2, G
How it was run: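 Confluent cell monolayers were inoculated with 100 CCID50 of virus or 20 PFU. After a 1–2 h adsorption, residual virus was removed and cultures were incubated with the test compounds at 200, 40, 8, 1.6 and 0.32 μM. Cytopathicity was scored once it was complete in untreated infected controls.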

[3] = tested on: Human alphaherpesvirus 1; experiment: Antiviral activity against thymidine kinase deficient and aciclovir resistant herpes simplex virus 1 KOS infected in HEL cells assessed as reduction in virus-induced cytopathogenicity by microscopic analysis; format: functional, organism-based; settings: Human alphaherpesvirus 1, strain KOS
[4] = Cytotoxicity against HEL cells assessed as effect on cell morphology at 0.32 to 200 uM by microscopic analysis; format: cell-based; settings: human
[5] = tested on: TERT-RPE1; experiment: Cytostatic activity against human hTERT-RPE1 cells; format: ADME, cell-based; settings: RPE-1
How it was run: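 Cell proliferation was measured against the number of cells in untreated controls.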

[6] = tested on: CAPAN-1; experiment: Cytostatic activity against human Capan1 cells; format: ADME, cell-based
[7] = Cytostatic activity against human HAP1 cells; format: ADME, cell-based
[8] = tested on: NCI-H460; experiment: Cytostatic activity against human NCI-H460 cells; format: ADME, cell-based
[9] = Cytostatic activity against human DND41 cells; format: ADME, cell-based
[10] = tested on: HL-60; experiment: Cytostatic activity against human HL60 cells; format: ADME, cell-based
[11] = tested on: K562; experiment: Cytostatic activity against human K562 cells; format: ADME, cell-based
[12] = tested on: Z-138; experiment: Cytostatic activity against human Z138 cells; format: ADME, cell-based
[13] = tested on: Human alphaherpesvirus 3; experiment: Antiviral activity against Varicella-zoster virus Oka harboring thymidine kinase infected in HEL cells assessed as reduction in virus plaque formation; format: functional, organism-based; settings: Human alphaherpesvirus 3, Oka
[14] = tested on: Human alphaherpesvirus 3; experiment: Antiviral activity against thymidine kinase deficient Varicella-zoster virus 07-1 infected in HEL cells assessed as reduction in virus plaque formation; format: functional, organism-based; settings: Human alphaherpesvirus 3, 07-1, HEL
[15] = tested on: Human betaherpesvirus 5; experiment: Antiviral activity against Human cytomegalovirus AD169 assessed as reduction in virus-induced cytopathogenicity by microscopic analysis; format: functional, organism-based; settings: Human betaherpesvirus 5, strain AD169
[16] = tested on: Human betaherpesvirus 5; experiment: Antiviral activity against Human cytomegalovirus Davis assessed as reduction in virus-induced cytopathogenicity by microscopic analysis; format: functional, organism-based; settings: Human betaherpesvirus 5, Davis

| SMILES | EC50 [1] [µM] | EC50 [2] [µM] | EC50 [3] [µM] | MCC at up to 200 µM [4] [µM] | IC50 [5] [µM] | IC50 [6] [µM] | IC50 [7] [µM] | IC50 [8] [µM] | IC50 [9] [µM] | IC50 [10] [µM] | IC50 [11] [µM] | IC50 [12] [µM] | EC50 [13] [µM] | EC50 [14] [µM] | EC50 [15] [µM] | EC50 [16] [µM] |
| --- | --- | --- | --- | --- | --- | --- | --- | --- | --- | --- | --- | --- | --- | --- | --- | --- |
| O=c1c2ncn(CCCCO)c2nc2[nH]c(-c3ccc(Cl)cc3)cn12 | > 100 | > 100 | > 100 | > 100 | > 100 | 64.4 | > 100 | > 100 | > 100 | > 100 | > 100 | > 100 |  |  |  |  |
| O=c1c2ncn(CCCCO)c2nc2[nH]c(-c3ccccc3)cn12 | > 100 | > 100 | > 100 | > 100 | > 100 | 69.1 | > 100 | > 100 | > 100 | > 100 | > 100 | > 100 |  |  |  |  |
| Cc1ccc(-c2cn3c(=O)c4ncn(CCCCO)c4nc3[nH]2)cc1 | > 100 | > 100 | > 100 | > 100 | > 100 | 78.9 | > 100 | > 100 | > 100 | > 100 | > 100 | > 100 |  |  |  |  |
| O=c1c2ncn(CCC(CO)CO)c2nc2[nH]c(-c3ccc(O)cc3)cn12 | 7.6 | 2.3 | > 100 | > 100 | > 100 | > 100 | > 100 | > 100 | > 100 | > 100 | > 100 | > 100 | 9.6 | ≥ 74.5 | > 100 | > 100 |
| O=c1c2ncn(CCCCO)c2nc2[nH]c(-c3cccs3)cn12 | > 100 | > 100 | > 100 | > 100 | > 100 | > 100 | > 100 | > 100 | > 100 | > 100 | > 100 | > 100 |  |  |  |  |
| O=c1c2ncn(CCC(CO)CO)c2nc2[nH]c(-c3ccc(Cl)cc3)cn12 | > 100 | > 100 | > 100 | > 100 | > 100 | 84.8 | > 100 | > 100 | > 100 | > 100 | > 100 | > 100 | > 100 | > 100 | > 100 | > 100 |
| O=c1c2ncn(CCC(CO)CO)c2nc2[nH]c(-c3ccc(F)cc3)cn12 | 8.9 | 28 | 12 | > 100 | > 100 | 82.8 | > 100 | > 100 | > 100 | > 100 | > 100 | > 100 | > 100 | > 100 | > 100 | > 100 |
| O=c1c2ncn(CCCCO)c2nc2[nH]c(-c3ccc(F)cc3)cn12 | > 100 | > 100 | > 100 | > 100 | > 100 | 56.1 | > 100 | 55.5 | > 100 | > 100 | > 100 | > 100 |  |  |  |  |
| COc1ccc(-c2cn3c(=O)c4ncn(CCCCO)c4nc3[nH]2)cc1 | > 100 | > 100 | > 100 | > 100 | > 100 | 98.9 | > 100 | > 100 | > 100 | > 100 | > 100 | > 100 |  |  |  |  |
| O=c1c2ncn(CCC(CO)CO)c2nc2[nH]c(-c3ccccc3)cn12 | > 100 | > 100 | > 100 | > 100 | 78.6 | 58.3 | > 100 | > 100 | > 100 | > 100 | > 100 | > 100 | > 100 | > 100 | > 100 | > 100 |
| COc1ccc(-c2cn3c(=O)c4ncn(CCC(CO)CO)c4nc3[nH]2)cc1 | 1.5 | 0.8 | 0.8 | > 100 | > 100 | > 100 | > 100 | > 100 | > 100 | > 100 | > 100 | > 100 | 66.9 | 100 | > 100 | > 100 |
| O=c1c2ncn(CCC(CO)CO)c2nc2[nH]c(-c3ccc4c(c3)OCO4)cn12 | 44.7 | 40.9 | > 100 | ≥ 100 | > 100 | 78.8 | > 100 | > 100 | > 100 | > 100 | > 100 | > 100 | > 20 | > 100 | > 100 | > 100 |
| O=c1c2ncn(CCC(CO)CO)c2nc2[nH]c(-c3ccc(C(F)(F)F)cc3)cn12 | 20 | 31.7 | > 100 | ≥ 100 | 51.5 | 17.2 | 37.8 | 12.5 | 56.5 | 55.3 | > 100 | 76.1 | 49.5 | 100 | 63.1 | 76.5 |
| O=c1c2ncn(CCCCO)c2nc2[nH]c(-c3ccc4c(c3)OCO4)cn12 | > 100 | > 100 | > 100 | > 100 | > 100 | 92.8 | > 100 | > 100 | > 100 | > 100 | > 100 | > 100 |  |  |  |  |
| CCOc1ccc(-c2cn3c(=O)c4ncn(CCC(CO)CO)c4nc3[nH]2)cc1 | 76.5 | > 20 | > 100 | > 100 | > 100 | > 100 | > 100 | 95.4 | > 100 | > 100 | > 100 | > 100 | > 100 | > 100 | > 100 | > 100 |
| O=c1c2ncn(CCCCO)c2nc2[nH]c(-c3ccc(C(F)(F)F)cc3)cn12 | > 100 | > 100 | > 100 | > 100 | > 100 | 36.1 | 63.8 | 52.5 | > 100 | > 100 | > 100 | > 100 |  |  |  |  |
| Cc1ccc(-c2cn3c(=O)c4ncn(CCC(CO)CO)c4nc3[nH]2)cc1 | > 100 | > 100 | > 100 | > 100 | > 100 | > 100 | > 100 | > 100 | > 100 | > 100 | > 100 | > 100 | 63.1 | > 100 | > 100 | > 100 |
| Nc1nc2c(ncn2COCCO)c(=O)[nH]1 [ACYCLOVIR] | 0.9 | 0.9 | 100 | > 250 |  |  |  |  |  |  |  |  |  |  |  |  |
| O=c1[nH]c(=O)n([C@H]2C[C@H](O)[C@@H](CO)O2)cc1/C=C/Br [BRIVUDINE] |  | > 250 | 14 | > 250 |  |  |  |  |  |  |  |  | 0.037 | 7.9 |  |  |
| Nc1ccn(C[C@@H](CO)OCP(=O)(O)O)c(=O)n1 [CIDOFOVIR] |  |  | 5 | > 250 |  |  |  |  |  |  |  |  |  |  | 0.72 |  |
| CC(=O)O[C@@]12CO[C@@H]1C[C@H](O)[C@@]1(C)C(=O)[C@H](O)C3=C(C)[C@@H](OC(=O)[C@H](O)[C@@H](NC(=O)OC(C)(C)C)c4ccccc4)C[C@@](O)([C@@H](OC(=O)c4ccccc4)[C@H]21)C3(C)C [DOCETAXEL ANHYDROUS] |  |  |  |  | 25 | 0.95 | 1.19 | 0.89 | 1.63 | 0.00194 | 0.003 | 0.003 |  |  |  |  |
| COc1cc([C@@H]2c3cc4c(cc3[C@@H](O[C@@H]3O[C@@H]5CO[C@@H](C)O[C@H]5[C@H](O)[C@H]3O)[C@H]3COC(=O)[C@H]23)OCO4)cc(OC)c1O [ETOPOSIDE] |  |  |  |  | 0.23 | 0.15 | 0.04 | 1.35 | 0.06 | 0.03 | 0.54 | 1.06 |  |  |  |  |
| Nc1nc2c(ncn2COC(CO)CO)c(=O)[nH]1 [GANCICLOVIR] |  | 0.4 |  | > 250 |  |  |  |  |  |  |  |  |  |  |  |  |
| CN[C@@H]1C[C@H]2O[C@@](C)([C@@H]1OC)n1c3ccccc3c3c4c(c5c6ccccc6n2c5c31)C(=O)NC4 [STAUROSPORINE] |  |  |  |  | 0.25 |  |  |  |  |  |  |  |  |  |  |  |
